Measurements as given in ChEMBL document CHEMBL1129245, “N-heteroaryl-2-phenyl-3-(benzyloxy)piperidines: a novel class of potent orally active human NK1 antagonists” (J Med Chem, 1996).

Tests used:
Rattus norvegicus [1] = species on record: Rattus norvegicus; experiment: Degradation of compound in incubations at 25 uM with normal rat liver microsomes after 1 hour relative to initial concentration of 1 uM; format: functional
Summary of the method: (§1)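 Each compound incubated at 25 µM with normal rat liver microsomes, P-450 at 1.45 nM/mg microsomal protein. Remaining substrate sampled at 15 min, 1 h, 4 h and 24 h and expressed relative to an initial concentration of 1.0. Single determination (n = 1).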

Rattus norvegicus [2] = species on record: Rattus norvegicus; experiment: Degradation of compound in incubations at 25 uM with normal rat liver microsomes after 24 hour relative to initial concentration of 1 uM; format: functional; summary of the method: as §1
Oryctolagus cuniculus = species on record: Oryctolagus cuniculus; experiment: Displacement of [3H]diltiazem from rabbit skeletal muscle calcium channel; format: tissue-based; settings: Muscle tissue
Rattus norvegicus [3] = species on record: Rattus norvegicus; experiment: Degradation of compound in incubations at 25 uM with normal rat liver microsomes after 4 hour relative to initial concentration of 1 uM; format: functional; summary of the method: as §1
Substance-P receptor = Substance-P receptor (Homo sapiens, UniProt P25103); experiment: Displacement of [125 I]-Tyr8 SP from the cloned human Tachykinin receptor 1 expressed in CHO cells; format: cell-based
Chain of Substance-P receptor (P25103 whole entry): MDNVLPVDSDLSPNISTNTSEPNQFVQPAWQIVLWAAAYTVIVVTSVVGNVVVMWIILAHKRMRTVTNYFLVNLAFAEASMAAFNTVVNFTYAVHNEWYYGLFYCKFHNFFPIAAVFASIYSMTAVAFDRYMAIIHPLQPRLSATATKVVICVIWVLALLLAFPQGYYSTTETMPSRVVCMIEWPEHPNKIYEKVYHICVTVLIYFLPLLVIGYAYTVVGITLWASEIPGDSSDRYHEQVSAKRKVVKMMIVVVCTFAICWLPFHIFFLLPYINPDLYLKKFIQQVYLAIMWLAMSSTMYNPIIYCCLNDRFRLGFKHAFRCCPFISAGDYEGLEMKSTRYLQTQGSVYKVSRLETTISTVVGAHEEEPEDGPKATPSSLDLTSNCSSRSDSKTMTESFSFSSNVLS

**Q.** With `FC(F)(F)c1cc(CO[C@H]2CCCN(Cc3c[nH]cn3)[C@H]2c2ccccc2)cc(C(F)(F)F)c1` as the compound, how does the Concentration (Rattus norvegicus [1]) read?
**A.** Its Concentration is 0.72 µM.

**Q.** And the Concentration (Rattus norvegicus [2])?
**A.** Its Concentration is 0.18 µM.

**Q.** And the Binding affinity (Oryctolagus cuniculus)?
**A.** The Binding affinity was 2.3 µM.

**Q.** What about the Concentration (Rattus norvegicus [3]) of the same compound?
**A.** Its Concentration is 0.55 µM.

**Q.** With `FC(F)(F)c1cc(CO[C@H]2CCCN(Cc3nnn[nH]3)[C@H]2c2ccccc2)cc(C(F)(F)F)c1` as the compound, how does the IC50 (Substance-P receptor) read?
**A.** The IC50 was 43 nM.
